Experimental data as given in ChEMBL document CHEMBL1146335, “Synthesis and biological activation of an ethylene glycol-linked amino acid conjugate of cyclic cidofovir” (Bioorg Med Chem Lett, 2007).

Columns and labels:
Human betaherpesvirus 5 = experiment: Antiviral activity against HCMV Towne in HFF cells by plaque reduction assay; assay type: functional, organism-based; conditions: Human betaherpesvirus 5, Towne
Summary of the method: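 HFF cells in 24-well dishes infected with ~100 p.f.u./cm2 HCMV Towne (plaque-purified isolate Po). After adsorption, compounds (DMSO stocks diluted in growth medium) added at 4–8 concentrations in duplicate.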

[1] = Stability in phosphate buffer in pH 3 at 37 degC at 500 uM; assay type: physicochemical; conditions: pH 3, 500 µM
Summary of the method: (§1)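 Compound (500 μM) incubated at 37°C in 50 mM phosphate buffer brought to the stated pH with HCl. Monitored over 3 hours; half-life in hours.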

[2] = Stability in phosphate buffer in pH 4 at 37 degC at 500 uM; assay type: physicochemical; conditions: pH 4, 500 µM; summary of the method: as §1
[3] = Stability in phosphate buffer in pH 5 at 37 degC at 500 uM; assay type: physicochemical; conditions: pH 5, 500 µM; summary of the method: as §1
[4] = Stability in phosphate buffer in pH 6 at 37 degC at 500 uM; assay type: physicochemical; summary of the method: as §1
[5] = Stability in phosphate buffer in pH 7 at 37 degC at 500 uM; assay type: physicochemical; summary of the method: as §1
[6] = (§2) Half life in rat liver in 37degC at 500 uM; assay type: ADME, tissue-based; conditions: rat liver
Summary of the method: (§3)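 Compound exposed at 37°C to homogenates of Caco-2 or HFF cells, or of rat liver or intestine. Samples taken at intervals from 0 to 3 h and analysed by HPLC. Half-life estimated as for the buffer stability study.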

[7] = (§4) Half life in rat intestine in 37degC at 500 uM; assay type: ADME, tissue-based; conditions: rat intestine; summary of the method: as §3
[8] = (§5) Half life in Caco-2 cells in 37degC at 500 uM; assay type: ADME, cell-based, Colon; conditions: human, Caco-2 cells; summary of the method: as §3
[9] = (§6) Half life in HFF cells in 37degC at 500 uM; assay type: ADME, cell-based; conditions: human, HFF cells; summary of the method: as §3
[10] = Half life in Sprague-Dawley rat intestinal lumen in 37degC at 500 uM; assay type: ADME
Summary of the method: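 Compound incubated at 37°C in intestinal perfusate from Sprague Dawley rats. Perfusate made by passing buffered solution (pH 6.5) through an isolated intestinal segment. Sampled between 0 and 3 h, analysed by HPLC, half-life estimated.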

KB = experiment: Cytotoxicity against human KB cells at 100 uM; assay type: functional, cell-based
Summary of the method: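 KB cells grown logarithmically for two days with compound, in triplicate. Growth read by spectrophotometric quantitation of crystal violet eluted from stained cells.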

[11] = Stability in phosphate buffer in pH 6.5 at 37 degC at 500 uM; assay type: physicochemical; summary of the method: as §1
Liver = experiment: as §2; assay type: ADME, tissue-based; conditions: in vivo, 500 µM; summary of the method: as §3
Intestine = experiment: as §4; assay type: ADME, tissue-based; conditions: in vivo, 500 µM; summary of the method: as §3
Caco-2 = experiment: as §5; assay type: ADME, cell-based, Colon; conditions: human, caco-2, 500 µM; summary of the method: as §3
HFF = experiment: as §6; assay type: ADME, cell-based; conditions: human, hff, 500 µM; summary of the method: as §3
[12] = AUC (0 to infinity) in rat at 0.1 mg, iv; assay type: ADME, organism-based; set-up: dose 0.1 mg, route intravenous, time infinity; conditions: plasma
Summary of the method: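 Rat; reference compound dosed intravenously at 0.1 mg. Plasma AUC from zero to infinity, dose normalized.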

Rattus norvegicus = experiment: Bioavailability in rat at 3 mg, iv; assay type: ADME, organism-based; conditions: in vivo, in the assay text read “0.1 mg” for “3 mg”
Summary of the method: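 Rat; drug injected directly into the gastrointestinal tract at 3 mg, with a 0.1 mg intravenous reference. Prodrug AUC summed the released cyclic parent and the intact prodrug. Bioavailability = dose-normalized GI AUC ÷ IV AUC, corrected for the IV vs oral dose difference.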

`Nc1nc2c(ncn2COC(CO)CO)c(=O)[nH]1` [GANCICLOVIR] gave an IC50 (Human betaherpesvirus 5) of 3 µM.
In the case of `CC(C)C(N)C(=O)OCCOP1(=O)CO[C@@H](Cn2ccc(N)nc2=O)CO1` (some centres undefined), the Stability [1] is reported as “Stable”, the Stability [2] is reported as “Stable” and the Stability [3] is reported as “Stable”. It also gave a half-life at 500 µM ([4]; phosphate buffer, pH 6) of 16 h, a half-life at 500 µM ([5]; phosphate buffer, pH 7) of 3.5 h and a half-life at 500 µM [6] of 3.7 min. It also gave a half-life at 500 µM [7] of 0.208 h, a half-life at 500 µM [8] of 0.337 h and a half-life at 500 µM [9] of 1.17 h. For the same compound, the half-life at 500 µM ([10]; Sprague-Dawley, rat intestinal lumen) was 2.36 h, the IC50 (Human betaherpesvirus 5) was 0.68 µM and the Activity (KB) was “Not toxic”.
With `Nc1ccn(C[C@H]2COP(=O)(OCCOC(=O)C(N)Cc3ccccc3)CO2)c(=O)n1` (some centres undefined) the Stability [1] was “Stable”, the Stability [2] was “Stable” and the Stability [3] was “Stable”. The half-life at 500 µM [11] was 3.7 h.
With `Nc1ccn(C[C@H]2COP(=O)(O)CO2)c(=O)n1` [CYCLIC CIDOFOVIR] the Stability [1] was “Stable”, the Stability [2] was “Stable” and the Stability [3] was “Stable”. For the same compound, the Stability ([4]; buffer, pH 6, 500 µM) was “Stable”, the Stability ([5]; buffer, pH 7, 500 µM) was “Stable” and the Stability (Liver) was “Stable”. For the same compound, the Stability (Intestine) was “Stable”, the Stability (Caco-2) was “Stable” and the Stability (HFF) was “Stable”. The Stability ([10]; in vivo, 500 µM) was “Stable”, the AUC(0-inf) [12] was 472 ng·h/mL and the F (Rattus norvegicus) was 100%.
